Experimental findings from ChEMBL document CHEMBL3351355, “Structure-affinity/activity relationships of 1,4-dioxa-spiro[4.5]decane based ligands at α1 and 5-HT1A receptors” (Eur J Med Chem, 2014) are described below.

The structures appear in SMILES notation.

For experiment [1], the target named is T1, 5-hydroxytryptamine receptor 1A (Homo sapiens) (UniProt P08908).
T1 sequence (whole entry): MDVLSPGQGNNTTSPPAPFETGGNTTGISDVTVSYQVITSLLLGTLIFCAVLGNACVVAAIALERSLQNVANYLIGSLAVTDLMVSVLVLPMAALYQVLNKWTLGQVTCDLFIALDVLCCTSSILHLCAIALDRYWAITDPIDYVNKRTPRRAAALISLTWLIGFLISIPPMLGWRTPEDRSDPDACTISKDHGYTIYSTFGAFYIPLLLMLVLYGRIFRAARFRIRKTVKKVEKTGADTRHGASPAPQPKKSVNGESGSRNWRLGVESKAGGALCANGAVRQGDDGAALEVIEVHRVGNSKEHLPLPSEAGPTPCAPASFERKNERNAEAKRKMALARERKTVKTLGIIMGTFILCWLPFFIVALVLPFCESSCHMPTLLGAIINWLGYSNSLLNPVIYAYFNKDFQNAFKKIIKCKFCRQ
The experiment is described as follows: Agonist activity at human recombinant 5-HT1A receptor expressed in HeLa cells after 30 mins by [35S]GTPgammaS binding assay relative to control. Format: functional, cell-based. A digest of the protocol:
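HeLa membranes (50–70 µg protein) in 20 mM HEPES, 3 mM MgSO4, 120 mM NaCl, pH 7.4, preincubated 20 min at 30 °C with 30 µM GDP and drug (0.01 nM–10 µM), then 200 pM [35S]GTPγS added for 30 min at 30 °C. Nonspecific binding with 10 µM GTPγS. Filtration and scintillation counting. Data expressed as % increase over basal, 8-OH-DPAT maximum = 100%. Emax and pD2 derived.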
(GTPγS is a poorly hydrolysed GTP analogue; its binding reports G protein activation.)

The target of experiment [2] is T2, Alpha-1B adrenergic receptor (Homo sapiens, UniProt P35368).
T2 sequence (P35368 whole entry): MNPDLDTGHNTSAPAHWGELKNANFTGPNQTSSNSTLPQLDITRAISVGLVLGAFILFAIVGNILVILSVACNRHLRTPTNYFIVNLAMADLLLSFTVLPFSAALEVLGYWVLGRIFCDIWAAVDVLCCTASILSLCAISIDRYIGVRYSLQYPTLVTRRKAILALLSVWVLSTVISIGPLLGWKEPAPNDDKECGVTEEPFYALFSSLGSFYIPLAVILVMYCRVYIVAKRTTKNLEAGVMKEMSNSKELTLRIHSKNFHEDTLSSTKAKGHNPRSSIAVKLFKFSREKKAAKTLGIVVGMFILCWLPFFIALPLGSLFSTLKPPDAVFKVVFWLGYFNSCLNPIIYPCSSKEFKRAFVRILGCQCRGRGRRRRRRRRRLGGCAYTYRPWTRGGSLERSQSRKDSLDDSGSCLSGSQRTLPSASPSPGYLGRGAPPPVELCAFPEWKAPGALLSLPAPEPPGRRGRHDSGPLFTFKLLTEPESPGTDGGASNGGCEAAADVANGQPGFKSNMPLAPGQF
The experiment is described as follows: Displacement of [3H]prazosin from human recombinant alpha1B adrenoceptor expressed in CHO cells after 30 mins by liquid scintillation counting. Format: cell-based. The procedure, abridged:
(§1)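 CHO cells were stably transfected by electroporation with each human α1 subtype. Membranes (70 µg protein) were incubated in 50 mM Tris pH 7.4 with 0.1–0.4 nM [3H]prazosin and competitor (1 pM–1 µM) for 30 min at 25 °C. Nonspecific binding with 10 µM tamsulosin. Filtration and scintillation counting. pKi from 2–3 experiments in duplicate.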

For experiment [3], the target named is T1, 5-hydroxytryptamine receptor 1A (Homo sapiens). The experiment can be described thus: Agonist activity at human recombinant 5-HT1A receptor expressed in HeLa cells after 30 mins by [35S]GTPgammaS binding assay. Format: functional, cell-based. A digest of the protocol: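 HeLa membranes expressing human 5-HT1A (50–70 µg protein) in 20 mM HEPES, 3 mM MgSO4, 120 mM NaCl pH 7.4 with 30 µM GDP; test drug 0.01 nM–10 µM, 20 min at 30 °C, then 200 pM [35S]GTPγS for 30 min at 30 °C. Nonspecific with 10 µM GTPγS; filtration and scintillation counting. Emax as % of maximal 8-OH-DPAT stimulation; pD2 = −log EC50.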

In experiment [4] the target is T3, 5-hydroxytryptamine receptor 1A (Homo sapiens, UniProt P08908).
T3 sequence (P08908 whole entry): T1 sequence (whole entry)
The experiment can be described thus: Displacement of [3H]8-OH-DPAT from human recombinant 5-HT1A receptor expressed in HeLa cells after 30 mins by liquid scintillation counting. The class given is cell-based. A digest of the protocol: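 HeLa cells stably carrying genomic clone G-21 were grown in DMEM with 10% FCS, then lysed in Tris/EDTA pH 7.4. Membranes (80–90 µg protein) were incubated in 50 mM Tris, 2.5 mM MgCl2, 10 µM pargyline, pH 7.4, with 1 nM [3H]8-OH-DPAT and competitor (1 pM–1 µM) for 30 min at 30 °C, in triplicate. Nonspecific binding with 10 µM 5-HT. pKi from 2–3 experiments.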
(In a radioligand displacement assay an active substance lowers the binding of a labelled ligand.)

The target of experiment [5] is T4, Alpha-1D adrenergic receptor (Homo sapiens, UniProt P25100).
T4 sequence (P25100 whole entry): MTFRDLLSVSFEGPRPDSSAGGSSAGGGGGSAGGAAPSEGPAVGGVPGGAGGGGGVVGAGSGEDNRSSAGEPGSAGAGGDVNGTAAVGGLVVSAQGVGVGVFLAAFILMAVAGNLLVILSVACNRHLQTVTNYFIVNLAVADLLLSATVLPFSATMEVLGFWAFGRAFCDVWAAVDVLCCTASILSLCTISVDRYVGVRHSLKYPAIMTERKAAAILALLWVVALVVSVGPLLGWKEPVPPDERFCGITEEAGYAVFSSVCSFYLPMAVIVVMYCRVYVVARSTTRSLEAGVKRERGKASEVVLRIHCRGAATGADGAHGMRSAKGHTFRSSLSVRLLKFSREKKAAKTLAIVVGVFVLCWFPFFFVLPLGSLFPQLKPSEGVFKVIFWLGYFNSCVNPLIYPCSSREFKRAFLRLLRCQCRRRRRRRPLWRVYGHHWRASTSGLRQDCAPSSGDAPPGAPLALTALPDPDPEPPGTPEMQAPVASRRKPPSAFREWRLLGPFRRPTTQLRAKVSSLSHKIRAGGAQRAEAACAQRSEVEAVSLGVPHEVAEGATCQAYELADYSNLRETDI
The experiment is described as follows: Displacement of [3H]prazosin from human recombinant alpha1D adrenoceptor expressed in CHO cells after 30 mins by liquid scintillation counting. The class given is cell-based. A digest of the protocol:
as §1

The Emax is the greatest response seen or fitted, relative to the assay's reference. For orientation: Ki means the dissociation constant of the complex between target and ligand, obtained from inhibition or displacement. In the case of `COc1ccccc1N1CCN(CC2COC3(CC[S+]([O-])CC3)O2)CC1` (stereo not given), in experiment [1], the Emax came out at 139%. Besides, the results for the Ki in experiment [2], in experiment [4] and in experiment [5] were 479 nM, 117 nM and 42.7 nM, respectively. Also, in experiment [3], the pD2 was 8.13.
